This excerpt belongs to a sample that is enriched for hits.
G6PDH counter – inhibits Leuconostoc G6PDH, flagging false hits in G6PDH-based assays | Purified L. mesenteroides G6PDH, diaphorase/resazurin coupled fluorescence, 45 min | 200,000 compounds, 0.12% hits | inhibition, % at 5 µM
Diaph inh CS – counter-screen for diaphorase-based assays: diaphorase inhibitors and chemical oxidizers; diaphorase resazurin-to-resorufin fluorescence, NADH, 16 min; bacterial (C. kluyveri) enzyme, not human; inhibition, % at 20 µM; 190,000 compounds, 0.69% hits;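 active = primary screen inhibition at 20 µM above a set limit, cut at about 50% in these data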;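 also: plate controls were DMSO with full reaction for no effect and wells lacking NADH for full effect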
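Test system: bacterial diaphorase enzyme (C. kluyveri); Quantity: 0.14 U/mL diaphorase, enzyme working solution; Times: reaction incubation of 16 min at room temperature; Measured by: fluorescence of resorufin formed from resazurin, Ex 544/Em 590 nm; Benchmarks: positive control minus NADH, DMSO neutral control.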
Diaph act CS – diaphorase activation or chemical reduction counter-screen | Diaphorase/resazurin coupled assay, resorufin fluorescence, 16 min; stronger effect = higher value; 1 = vehicle wells, 0 = NADH-free wells | activation factor at 20 µM | 190,000 compounds, 0.005% hits | AID 1229;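 active = diaphorase activity raised at least twofold by the compound at 20 µM; inactive = activation factor below 2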
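Test system: Clostridium kluyveri diaphorase, purified enzyme. Buffer or medium: 50 mM HEPES pH 7.4 buffer plus MgCl2 and Tween 20. Also added: 0.114 mM NADH and 0.1 mM resazurin, final amounts. Dosing: compound 20 µM once, DMSO 1%. Schedule: 16 min enzyme reaction, ambient temperature. Detection: fluorescence of resorufin, 544 nm excitation, 590 nm emission.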
PfG6PD inh – PfG6PD (Plasmodium falciparum) enzyme inhibition | PfGluPho enzyme, NADPH resazurin-diaphorase fluorescence | inhibition, % at 20 µM | 350,000 compounds, 0.78% hits;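 active = inhibition reaching at least a set limit at 20 µM in the primary screen, cut at about 59% in these data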;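 also: 0% = DMSO wells with substrate and 100% = DMSO wells lacking glucose-6-phosphate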
L major viab – Leishmania major promastigote growth inhibition; Leishmania major promastigotes, resazurin fluorescence viability; inhibition, % at 10 µM; 200,000 compounds, 9% hits; AID 1063;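 also: promastigotes grown with compound for 44 hours at 28 °C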
DTT redox prof – compounds producing H2O2 with reducing agent – biochemical, NIH compound library profiling, artefact control for MLSCN library redox annotation, primary screen. DTT-dependent redox cycling H2O2, phenol red/HRP absorbance; 100% = 100 µM peroxide control, 0% = buffer. activation, % at 10 µM. 200,000 compounds, 0.03% hits. AID 878;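 active = activation of at least 50% relative to the plate's high and low controls in the primary single-dose screen; inactive = activation below 50%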;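 also: compound incubated with DTT at 0.8 mM final as the reducing agent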
Active calls of the source: *. Rule as the data show it, unless noted: active = inhibition above about 50%; inactive = the rest.

For Cc1cccc(Nc2c([N+](=O)[O-])cc(C(=O)N3CC(=O)Nc4ccccc43)cc2[N+](=O)[O-])c1 the results were G6PDH counter -2, Diaph inh CS 26, Diaph act CS 0.7, PfG6PD inh 18, L major viab 82* and DTT redox prof -1.
For O=C(c1ccccc1)c1ccc(N2CCOCC2)c(F)c1 the results were G6PDH counter 7, Diaph inh CS 14, Diaph act CS 0.9, PfG6PD inh -5, L major viab 53* and DTT redox prof -1.
Screening O=C(COc1ncnc2ccccc12)Nc1ccccc1[N+](=O)[O-] returned G6PDH counter 13, Diaph inh CS -9, Diaph act CS 1.1, PfG6PD inh 2, L major viab -3 and DTT redox prof -2.
O=C(CSc1nnc(-c2ccccc2)o1)N1CCCCC1 was read as PfG6PD inh -15.
For N#C/C(=C\c1ccncc1)c1nc2ccccc2o1 the results were PfG6PD inh 3.
COc1cccc(-c2nnc(-c3ccc(C(F)(F)F)cc3)o2)c1OC was read as G6PDH counter 6, Diaph inh CS 5, Diaph act CS 0.9, PfG6PD inh 21, L major viab -3 and DTT redox prof 4.
Screening COc1ccc(S(=O)(=O)N2CCCC(C(=O)Nc3cccc(C(C)=O)c3)C2)cc1 (stereo not drawn) returned G6PDH counter 6, Diaph inh CS 15, Diaph act CS 0.9, PfG6PD inh 3, L major viab 58* and DTT redox prof 1.
For COCCn1nnnc1CN(CCc1ccccc1)Cc1cc2ccc(C)cc2[nH]c1=O the results were G6PDH counter 2, Diaph inh CS 9, Diaph act CS 0.9, PfG6PD inh 3, L major viab 100* and DTT redox prof -1.
Cc1cc(C=O)c(C)n1-c1ccc(N2CCOCC2)cc1 was read as G6PDH counter 14, Diaph inh CS 7, Diaph act CS 0.9, PfG6PD inh -24, L major viab -4 and DTT redox prof 0.
Screening CCOC(=O)C1CCN(CCC(=O)Nc2cccc(Cl)c2C)CC1 returned G6PDH counter 1, Diaph inh CS 9, Diaph act CS 0.9, PfG6PD inh 0, L major viab 94* and DTT redox prof 0.
COc1ccccc1Nc1ccc([N+](=O)[O-])cc1N was read as G6PDH counter 7, Diaph inh CS 14, Diaph act CS 0.9, PfG6PD inh 37, L major viab 44 and DTT redox prof 1.
For C=C1CC[C@@]23CC[C@]4(C)[C@@](OC2=O)([C@@H]3C1)[C@H]1O[C@H]1C1[C@@]2(C)CC[C@H](O)C(C)(C)C2CC[C@]14C (stereo partly drawn) the results were PfG6PD inh 0.
N/C(COc1ncn(-c2ccccc2)n1)=N\S(=O)(=O)c1ccc(Cl)cc1Cl was read as G6PDH counter 12, Diaph inh CS 61*, Diaph act CS 0.4, PfG6PD inh 16, L major viab 4 and DTT redox prof 0.
CCOC(=O)C1=C(Nc2ccccc2)CC(C)(O)C(C(=O)OCC)C1c1ccc(Br)cc1 (stereo not drawn) was read as G6PDH counter 1, Diaph inh CS 10, Diaph act CS 0.9, PfG6PD inh 10, L major viab 92* and DTT redox prof 0.
Screening COc1cc(Cl)c(C)cc1NC(C)C(=O)Nc1cc(C(F)(F)F)ccc1N1CCOCC1 (stereo not drawn) returned G6PDH counter 1, Diaph inh CS 21, Diaph act CS 0.8, PfG6PD inh 3, L major viab 6 and DTT redox prof 0.
Screening CCCCCOc1ccc(CSC(=N)N)cc1[N+](=O)[O-] returned G6PDH counter 3, Diaph inh CS 5, Diaph act CS 0.9, PfG6PD inh -6, L major viab 100* and DTT redox prof -3.
For COCCCNC(=S)Nc1c(C)cc(C)cc1C the results were PfG6PD inh -9.
`COc1ccc(N=C2O/C(=C/c3sc(=S)n(CC4CCCO4)c3O)N=C2C#N)cc1` (stereo not drawn) gave PfG6PD inh 11.
For CCc1nc(CN2CCCC(C(=O)Nc3ccc(-c4cccc(OC)c4)cc3)C2)c(C)[nH]1 (stereo not drawn) the results were PfG6PD inh 9.
Screening Cc1cc(C(=O)COC(=O)c2cc(O)c3ccccc3c2O)c(C)n1CC1CCCO1 (stereo not drawn) returned G6PDH counter 34, Diaph inh CS 37, Diaph act CS 0.6, PfG6PD inh 78*, L major viab 47 and DTT redox prof 0.
For COc1ccc(CN2C3CCCC2CC(NC(=O)Nc2ccccc2)C3)cc1 (stereo not drawn) the results were G6PDH counter 6, Diaph inh CS 2, Diaph act CS 1, PfG6PD inh -10, L major viab 94* and DTT redox prof 0.
For COc1ccc(C2C(C#N)=C(N)SC(N)=C2C#N)cc1OC the results were G6PDH counter -19, Diaph inh CS 24, Diaph act CS 0.8, PfG6PD inh 22, L major viab -4 and DTT redox prof 1.
`Cc1cc(C)c2cc(CN(CCN(C)C)C(=O)Nc3ccccc3Cl)c(=O)[nH]c2c1` gave G6PDH counter 8, Diaph inh CS -3, Diaph act CS 1, PfG6PD inh 16, L major viab 58* and DTT redox prof -1.
Screening COc1ccc(C(=O)NCCc2c[nH]c3ccc(OC)cc23)cc1 returned PfG6PD inh 2.
For O=C(NCCN1CCOCC1)c1sc2cc(Cl)ccc2c1Cl the results were PfG6PD inh 9.
For COc1ccc(-n2c(C)cc(C(=O)CN3CCCCC3)c2C)cc1 the results were G6PDH counter 11, Diaph inh CS 10, Diaph act CS 0.9, PfG6PD inh -6, L major viab 1 and DTT redox prof -1.
Screening Cc1cccc(-c2ncc(CN3CCN(C4CCCC4)C(CCO)C3)cn2)c1 (stereo not drawn) returned G6PDH counter 10, PfG6PD inh -18, L major viab 64* and DTT redox prof -1.
CC(C)(O)CN(CCCNC(=S)Nc1ccccc1)C(=S)Nc1ccccc1 was read as PfG6PD inh 18.
For O=C(Nc1nc(-c2ccccn2)cs1)c1ccco1 the results were G6PDH counter 28, Diaph inh CS 28, Diaph act CS 0.7, PfG6PD inh 30, L major viab 100* and DTT redox prof -1.
O=C(NCCN1CCN(C(=O)c2cccc(Br)c2)CC1)C(=O)Nc1ccc(Br)cc1 was read as PfG6PD inh 11.
`COc1cc(-c2nnc(SCc3cc(=O)oc4cc(O)c(O)cc34)o2)cc(OC)c1OC` gave G6PDH counter 0, Diaph inh CS 67*, Diaph act CS 0.3, PfG6PD inh -36, L major viab -14 and DTT redox prof 0.
